{"source": "ChEMBL document CHEMBL5696442", "about": "“Discovery of type II inhibitors of TGFβ-activated kinase 1 (TAK1) and mitogen-activated protein kinase kinase kinase kinase 2 (MAP4K2)” (J Med Chem, 2015)", "key": {"[1]": {"target": "TRAF2 and NCK-interacting protein kinase (Homo sapiens) (UniProt Q9UKE5)", "sequence (Q9UKE5 whole entry, looked up)": "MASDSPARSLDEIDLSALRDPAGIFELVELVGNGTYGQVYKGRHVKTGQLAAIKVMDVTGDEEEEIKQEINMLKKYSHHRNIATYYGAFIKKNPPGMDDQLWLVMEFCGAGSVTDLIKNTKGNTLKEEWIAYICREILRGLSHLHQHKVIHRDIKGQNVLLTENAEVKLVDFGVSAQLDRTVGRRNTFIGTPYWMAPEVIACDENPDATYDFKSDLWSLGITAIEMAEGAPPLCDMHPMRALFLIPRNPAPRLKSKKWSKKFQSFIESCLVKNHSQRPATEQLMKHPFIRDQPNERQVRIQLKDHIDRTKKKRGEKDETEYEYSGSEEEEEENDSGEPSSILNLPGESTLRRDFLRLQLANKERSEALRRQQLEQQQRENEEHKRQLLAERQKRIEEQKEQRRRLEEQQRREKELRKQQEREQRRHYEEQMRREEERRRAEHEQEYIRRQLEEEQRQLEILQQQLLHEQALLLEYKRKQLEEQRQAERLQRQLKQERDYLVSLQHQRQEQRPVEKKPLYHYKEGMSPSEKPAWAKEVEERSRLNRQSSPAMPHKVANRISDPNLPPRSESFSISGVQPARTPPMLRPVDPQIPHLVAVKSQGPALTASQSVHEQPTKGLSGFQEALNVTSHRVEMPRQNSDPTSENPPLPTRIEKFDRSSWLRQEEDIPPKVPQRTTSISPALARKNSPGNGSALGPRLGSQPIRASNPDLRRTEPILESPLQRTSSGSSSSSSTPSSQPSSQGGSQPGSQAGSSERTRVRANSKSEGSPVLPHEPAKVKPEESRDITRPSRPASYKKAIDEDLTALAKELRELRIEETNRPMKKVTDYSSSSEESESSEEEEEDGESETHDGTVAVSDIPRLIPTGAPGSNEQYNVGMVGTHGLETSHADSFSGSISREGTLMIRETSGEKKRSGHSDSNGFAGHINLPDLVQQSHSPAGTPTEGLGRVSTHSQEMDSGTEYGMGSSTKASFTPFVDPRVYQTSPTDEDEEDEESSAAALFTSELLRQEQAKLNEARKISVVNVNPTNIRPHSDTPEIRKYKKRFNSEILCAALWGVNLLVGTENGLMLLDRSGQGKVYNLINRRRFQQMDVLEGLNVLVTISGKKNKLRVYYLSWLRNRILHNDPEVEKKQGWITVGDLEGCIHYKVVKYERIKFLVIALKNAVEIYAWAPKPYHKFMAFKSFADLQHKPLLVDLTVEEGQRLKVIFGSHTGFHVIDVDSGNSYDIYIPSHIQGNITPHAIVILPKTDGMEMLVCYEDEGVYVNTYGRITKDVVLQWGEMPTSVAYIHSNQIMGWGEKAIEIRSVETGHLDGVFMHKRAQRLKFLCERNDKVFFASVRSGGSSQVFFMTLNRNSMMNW", "experiment": "Inhibition of ZC2/TNIK Lys1 labeling site in human A-375 cells at 0.5 uM by KiNativ Profiling analysis relative to control", "format": "cell-based"}, "Ephrin type-B receptor 2": {"target": "Ephrin type-B receptor 2 (Homo sapiens, UniProt P29323)", "experiment": "Inhibition of EphB2 (unknown origin) ACT labeling site by KiNativ Profiling analysis"}, "[2]": {"target": "Serine/threonine-protein kinase MARK2 (Homo sapiens) (UniProt Q7KZI7)", "sequence (Q7KZI7 whole entry)": "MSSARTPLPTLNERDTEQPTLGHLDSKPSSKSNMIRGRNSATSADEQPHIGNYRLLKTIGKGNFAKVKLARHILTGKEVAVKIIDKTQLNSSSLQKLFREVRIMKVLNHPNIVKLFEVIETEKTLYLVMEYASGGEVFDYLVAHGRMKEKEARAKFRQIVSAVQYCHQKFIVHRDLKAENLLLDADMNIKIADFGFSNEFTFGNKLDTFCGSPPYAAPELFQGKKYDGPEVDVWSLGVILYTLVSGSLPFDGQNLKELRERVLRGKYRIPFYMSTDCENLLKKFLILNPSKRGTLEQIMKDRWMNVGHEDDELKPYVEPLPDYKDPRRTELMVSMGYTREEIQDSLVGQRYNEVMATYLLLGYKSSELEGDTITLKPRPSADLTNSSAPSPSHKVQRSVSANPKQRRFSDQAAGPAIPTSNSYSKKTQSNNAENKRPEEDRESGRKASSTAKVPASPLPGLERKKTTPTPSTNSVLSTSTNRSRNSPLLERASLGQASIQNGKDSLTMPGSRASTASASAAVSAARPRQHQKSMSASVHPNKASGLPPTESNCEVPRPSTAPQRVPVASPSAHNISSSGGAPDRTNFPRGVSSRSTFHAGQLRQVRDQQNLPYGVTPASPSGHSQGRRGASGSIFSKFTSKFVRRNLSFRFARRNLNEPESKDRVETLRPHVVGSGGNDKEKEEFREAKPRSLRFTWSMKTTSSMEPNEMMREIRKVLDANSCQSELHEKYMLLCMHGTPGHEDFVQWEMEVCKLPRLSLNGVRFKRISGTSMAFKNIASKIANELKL", "experiment": "Inhibition of MARK2 Lys2 labeling site harbouring FIVHRDLKAENLLLDADMNIK in human A-375 cells at 5 uM by KiNativ Profiling analysis relative to control", "format": "cell-based"}, "[3]": {"target": "Serine/threonine-protein kinase VRK2 (Homo sapiens) (UniProt Q86Y07)", "sequence (Q86Y07 whole entry)": "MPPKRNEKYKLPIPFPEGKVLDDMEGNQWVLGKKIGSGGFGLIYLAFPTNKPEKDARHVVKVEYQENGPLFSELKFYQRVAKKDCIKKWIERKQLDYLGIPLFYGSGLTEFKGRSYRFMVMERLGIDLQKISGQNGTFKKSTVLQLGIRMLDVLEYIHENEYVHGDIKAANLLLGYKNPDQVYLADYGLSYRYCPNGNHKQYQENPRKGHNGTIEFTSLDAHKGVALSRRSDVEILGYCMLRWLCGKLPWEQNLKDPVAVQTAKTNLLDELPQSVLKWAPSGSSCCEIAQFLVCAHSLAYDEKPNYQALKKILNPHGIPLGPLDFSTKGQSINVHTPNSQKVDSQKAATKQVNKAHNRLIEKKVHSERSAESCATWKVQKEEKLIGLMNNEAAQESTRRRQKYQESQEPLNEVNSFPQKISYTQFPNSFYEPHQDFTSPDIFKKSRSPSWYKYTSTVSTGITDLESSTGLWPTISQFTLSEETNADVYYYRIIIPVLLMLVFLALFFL", "experiment": "Inhibition of VRK2 Lys2 labeling site in human A-375 cells at 5 uM by KiNativ Profiling analysis relative to control", "format": "cell-based"}, "[4]": {"target": "RAC-alpha serine/threonine-protein kinase (Homo sapiens) (UniProt P31749)", "experiment": "Inhibition of AKT1 ATP Loop labeling site in human A-375 cells at 0.5 uM by KiNativ Profiling analysis relative to control", "format": "cell-based", "method_in_brief": "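Live A375 melanoma cells were treated with compound at 5 or 0.5 μM, then lysed. The lysates were labeled with a lysine-reactive ATP or ADP-biotin probe. Kinase protection from probe labeling was measured by KiNativ.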"}, "[5]": {"target": "Mitogen-activated protein kinase kinase kinase 4 (Homo sapiens) (UniProt Q9Y6R4)", "sequence (Q9Y6R4 whole entry)": "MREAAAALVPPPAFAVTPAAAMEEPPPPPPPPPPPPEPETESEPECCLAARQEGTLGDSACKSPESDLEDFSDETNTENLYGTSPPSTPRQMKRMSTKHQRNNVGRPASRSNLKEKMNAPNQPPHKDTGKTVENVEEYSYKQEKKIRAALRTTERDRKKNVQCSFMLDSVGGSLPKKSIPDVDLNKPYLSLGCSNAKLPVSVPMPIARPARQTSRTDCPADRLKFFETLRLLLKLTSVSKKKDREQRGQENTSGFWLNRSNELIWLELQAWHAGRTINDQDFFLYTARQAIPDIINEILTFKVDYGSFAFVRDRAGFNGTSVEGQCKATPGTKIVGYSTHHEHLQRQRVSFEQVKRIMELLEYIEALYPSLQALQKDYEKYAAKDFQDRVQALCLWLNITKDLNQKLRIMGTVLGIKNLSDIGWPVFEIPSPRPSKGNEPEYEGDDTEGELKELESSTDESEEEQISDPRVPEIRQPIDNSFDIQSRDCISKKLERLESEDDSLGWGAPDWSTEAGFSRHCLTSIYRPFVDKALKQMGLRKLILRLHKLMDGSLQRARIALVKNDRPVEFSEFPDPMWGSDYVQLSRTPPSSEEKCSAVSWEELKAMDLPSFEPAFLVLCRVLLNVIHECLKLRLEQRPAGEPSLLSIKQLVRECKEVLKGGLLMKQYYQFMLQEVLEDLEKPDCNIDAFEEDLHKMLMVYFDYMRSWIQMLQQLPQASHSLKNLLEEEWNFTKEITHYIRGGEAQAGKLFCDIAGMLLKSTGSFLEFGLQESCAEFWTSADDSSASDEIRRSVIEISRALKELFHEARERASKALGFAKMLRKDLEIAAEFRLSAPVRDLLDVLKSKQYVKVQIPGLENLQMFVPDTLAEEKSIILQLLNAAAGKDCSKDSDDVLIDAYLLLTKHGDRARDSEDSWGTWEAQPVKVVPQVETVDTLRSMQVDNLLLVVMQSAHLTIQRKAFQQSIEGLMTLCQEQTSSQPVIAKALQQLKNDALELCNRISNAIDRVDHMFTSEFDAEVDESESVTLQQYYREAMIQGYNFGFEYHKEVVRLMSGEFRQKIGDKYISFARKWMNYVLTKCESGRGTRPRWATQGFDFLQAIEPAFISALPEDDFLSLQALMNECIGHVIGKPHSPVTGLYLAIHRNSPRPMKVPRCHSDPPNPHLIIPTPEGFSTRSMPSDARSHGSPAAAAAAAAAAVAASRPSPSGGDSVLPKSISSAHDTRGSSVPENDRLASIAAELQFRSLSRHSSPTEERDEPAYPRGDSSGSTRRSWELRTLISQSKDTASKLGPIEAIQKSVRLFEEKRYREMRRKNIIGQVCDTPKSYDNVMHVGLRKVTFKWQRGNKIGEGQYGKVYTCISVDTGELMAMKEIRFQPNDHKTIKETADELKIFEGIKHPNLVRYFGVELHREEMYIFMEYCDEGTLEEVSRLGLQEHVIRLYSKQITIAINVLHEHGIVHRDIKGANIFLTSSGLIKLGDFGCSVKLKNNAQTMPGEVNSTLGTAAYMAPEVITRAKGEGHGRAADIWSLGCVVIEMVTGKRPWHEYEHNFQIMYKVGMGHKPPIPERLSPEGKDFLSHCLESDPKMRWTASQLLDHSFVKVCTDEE", "experiment": "Inhibition of MAP3K4 Lys2 labeling site in human A-375 cells at 0.5 uM by KiNativ Profiling analysis relative to control", "format": "cell-based"}, "[6]": {"target": "T1, Serine/threonine-protein kinase 3 (Homo sapiens) (UniProt Q13188)", "T1 sequence (whole entry)": "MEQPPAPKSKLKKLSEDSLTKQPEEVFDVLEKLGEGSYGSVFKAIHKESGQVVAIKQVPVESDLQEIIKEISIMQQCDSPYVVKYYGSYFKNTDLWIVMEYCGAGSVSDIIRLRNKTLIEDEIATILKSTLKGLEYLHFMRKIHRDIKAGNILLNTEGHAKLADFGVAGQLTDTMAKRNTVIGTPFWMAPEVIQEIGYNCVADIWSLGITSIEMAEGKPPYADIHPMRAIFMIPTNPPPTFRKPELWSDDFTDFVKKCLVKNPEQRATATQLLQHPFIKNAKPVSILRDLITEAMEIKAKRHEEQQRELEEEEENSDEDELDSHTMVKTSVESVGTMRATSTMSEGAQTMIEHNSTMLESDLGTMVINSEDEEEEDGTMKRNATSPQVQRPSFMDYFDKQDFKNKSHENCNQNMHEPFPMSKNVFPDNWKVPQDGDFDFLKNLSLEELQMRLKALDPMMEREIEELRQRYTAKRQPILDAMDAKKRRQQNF", "experiment": "Inhibition of MST2 Lys2 labeling site harbouring DIKAGNILLNTEGHAK in human A-375 cells at 0.5 uM by KiNativ Profiling analysis relative to control", "format": "cell-based"}, "[7]": {"target": "T2, Serine/threonine-protein kinase TBK1 (Homo sapiens) (UniProt Q9UHD2)", "T2 sequence (whole entry)": "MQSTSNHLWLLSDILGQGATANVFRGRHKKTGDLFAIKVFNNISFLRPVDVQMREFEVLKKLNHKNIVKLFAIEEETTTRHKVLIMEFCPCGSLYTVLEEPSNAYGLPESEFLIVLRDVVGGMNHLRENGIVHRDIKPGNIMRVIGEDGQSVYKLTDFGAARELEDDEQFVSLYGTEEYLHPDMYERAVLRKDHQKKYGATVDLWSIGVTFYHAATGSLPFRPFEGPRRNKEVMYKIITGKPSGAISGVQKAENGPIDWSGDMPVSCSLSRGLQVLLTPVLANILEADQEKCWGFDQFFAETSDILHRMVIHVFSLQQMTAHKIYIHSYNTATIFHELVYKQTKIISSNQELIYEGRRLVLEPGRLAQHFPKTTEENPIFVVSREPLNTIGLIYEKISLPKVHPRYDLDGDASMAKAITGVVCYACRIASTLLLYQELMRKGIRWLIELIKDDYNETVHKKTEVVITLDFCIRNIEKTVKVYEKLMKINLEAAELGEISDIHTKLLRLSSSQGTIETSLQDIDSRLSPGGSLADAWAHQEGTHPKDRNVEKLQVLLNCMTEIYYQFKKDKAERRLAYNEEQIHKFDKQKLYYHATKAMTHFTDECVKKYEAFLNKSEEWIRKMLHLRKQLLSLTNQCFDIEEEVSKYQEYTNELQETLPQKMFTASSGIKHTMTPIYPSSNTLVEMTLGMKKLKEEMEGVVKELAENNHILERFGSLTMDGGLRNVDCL", "experiment": "Inhibition of TBK1 Lys1 labeling site in human A-375 cells at 0.5 uM by KiNativ Profiling analysis relative to control", "format": "cell-based"}, "[8]": {"target": "T3, Serine/threonine-protein kinase ULK3 (Homo sapiens) (UniProt Q6PHR2)", "T3 sequence (whole entry)": "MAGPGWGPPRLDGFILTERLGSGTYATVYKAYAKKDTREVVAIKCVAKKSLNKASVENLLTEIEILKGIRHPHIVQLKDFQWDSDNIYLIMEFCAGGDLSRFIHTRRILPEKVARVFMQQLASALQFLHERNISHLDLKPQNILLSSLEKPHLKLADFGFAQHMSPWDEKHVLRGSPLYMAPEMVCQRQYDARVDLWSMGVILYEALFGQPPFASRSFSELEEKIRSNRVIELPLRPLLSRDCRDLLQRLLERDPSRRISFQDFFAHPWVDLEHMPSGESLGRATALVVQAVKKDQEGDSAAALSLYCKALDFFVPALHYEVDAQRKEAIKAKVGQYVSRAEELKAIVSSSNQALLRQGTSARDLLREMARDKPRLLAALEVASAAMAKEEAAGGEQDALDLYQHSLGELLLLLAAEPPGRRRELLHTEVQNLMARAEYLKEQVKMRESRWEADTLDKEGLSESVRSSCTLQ", "experiment": "Inhibition of ULK3 Lys2 labeling site in human A-375 cells at 0.5 uM by KiNativ Profiling analysis relative to control", "format": "cell-based"}, "[9]": {"target": "5'-AMP-activated protein kinase catalytic subunit alpha-1 (Homo sapiens) (UniProt Q13131)", "sequence (Q13131 whole entry, looked up)": "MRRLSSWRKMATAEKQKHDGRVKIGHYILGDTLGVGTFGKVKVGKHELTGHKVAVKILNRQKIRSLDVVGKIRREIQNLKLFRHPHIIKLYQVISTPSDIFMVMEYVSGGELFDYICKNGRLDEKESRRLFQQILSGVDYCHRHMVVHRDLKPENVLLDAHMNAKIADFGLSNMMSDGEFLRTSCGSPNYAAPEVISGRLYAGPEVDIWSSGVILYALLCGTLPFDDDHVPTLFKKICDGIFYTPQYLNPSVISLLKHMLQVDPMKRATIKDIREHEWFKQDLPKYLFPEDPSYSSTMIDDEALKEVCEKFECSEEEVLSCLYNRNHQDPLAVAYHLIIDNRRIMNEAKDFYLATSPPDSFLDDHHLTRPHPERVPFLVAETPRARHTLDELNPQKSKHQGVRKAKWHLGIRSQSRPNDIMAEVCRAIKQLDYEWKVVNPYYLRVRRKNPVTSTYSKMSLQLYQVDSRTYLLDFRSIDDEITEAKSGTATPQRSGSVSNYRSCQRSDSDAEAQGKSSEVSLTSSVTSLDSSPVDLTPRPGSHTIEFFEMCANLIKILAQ", "experiment": "Inhibition of AMPKa1 ATP Loop labeling site in human A-375 cells at 0.05 uM by KiNativ Profiling analysis relative to control", "format": "cell-based"}, "[10]": {"target": "Tyrosine-protein kinase Fer (Homo sapiens, UniProt P16591)", "experiment": "Inhibition of FER Lys1 labeling site harbouring TSVAVKTCKEDLPQELKin human A-375 cells at 0.05 uM by KiNativ Profiling analysis relative to control", "format": "cell-based"}}}
{"smiles": "CCN1CCN(Cc2ccc(NC(=O)c3ccc(C)c(/C=C/c4cnc5[nH]ccc5c4OC)c3)cc2C(F)(F)F)CC1", "values": [{"measurement": "inhibition", "setting": "[1]", "result": 74.9, "unit": "%"}, {"measurement": "IC50", "setting": "Ephrin type-B receptor 2", "result": 75, "unit": "nM"}, {"measurement": "inhibition", "setting": "[2]", "result": 24.6, "unit": "%"}, {"measurement": "inhibition", "setting": "[3]", "result": 21.5, "unit": "%"}, {"measurement": "inhibition", "setting": "[4]", "result": 15, "unit": "%"}, {"measurement": "inhibition", "setting": "[5]", "result": -4.4, "unit": "%"}, {"measurement": "inhibition", "setting": "[6]", "result": -9.8, "unit": "%"}, {"measurement": "inhibition", "setting": "[7]", "result": 28.7, "unit": "%"}, {"measurement": "inhibition", "setting": "[8]", "result": 8.5, "unit": "%"}, {"measurement": "inhibition", "setting": "[9]", "result": -8.8, "unit": "%"}, {"measurement": "inhibition", "setting": "[10]", "result": 2.6, "unit": "%"}]}
{"smiles": "CCN1CCN(Cc2ccc(NC(=O)c3ccc(C)c(Oc4ccnc5[nH]ccc45)c3)cc2C(F)(F)F)CC1", "values": [{"measurement": "inhibition", "setting": "[1]", "result": 77.9, "unit": "%"}, {"measurement": "IC50", "setting": "Ephrin type-B receptor 2", "result": 672, "unit": "nM"}, {"measurement": "inhibition", "setting": "[2]", "result": 12.9, "unit": "%"}, {"measurement": "inhibition", "setting": "[3]", "result": 12.7, "unit": "%"}, {"measurement": "inhibition", "setting": "[4]", "result": -1, "unit": "%"}, {"measurement": "inhibition", "setting": "[5]", "result": 1.2, "unit": "%"}, {"measurement": "inhibition", "setting": "[6]", "result": -3.5, "unit": "%"}, {"measurement": "inhibition", "setting": "[7]", "result": 17.1, "unit": "%"}, {"measurement": "inhibition", "setting": "[8]", "result": -2.5, "unit": "%"}, {"measurement": "inhibition", "setting": "[9]", "result": -4.4, "unit": "%"}, {"measurement": "inhibition", "setting": "[10]", "result": 64.6, "unit": "%"}]}
